Data on one molecule can be found in ChEMBL document CHEMBL4706643 (J Med Chem, 2021).

In data set [1] the test system is Hepatitis B virus. Kind of data set: Antiviral activity against HBV infected in human HepG2-NTCP cells assessed as reduction in HBeAg secretion cells inoculated with virus for 4 hrs at room temperature and 37 degree C for 24 hrs followed inoculum changed with PMM medium for every 2 days until day 5 post infection by ELISA. It counts as functional, organism-based.

A short description of data set [2]: AUC (0 to infinity) in C57BL/6 mouse at 10 mg/kg, ip. Conditions: in vivo. Also on record: time infinity, route intraperitoneal, dose 10 mg/kg. It counts as ADME, organism-based. The procedure, abridged: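 Male C57BL/6 mice, n = 3, dosed IV at 5 mg/kg, IP at 10 mg/kg or by oral gavage (PO) at 10 mg/kg. All doses formulated in DMSO:cremophor:0.9% NaCl = 5:5:90. AUC from time zero to infinity (h*ng/mL) was derived from plasma drug levels and is reported as the mean of the males.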

Data set [3] can be described thus: Cmax in C57BL/6 mouse at 10 mg/kg, ip. Set-up: route intraperitoneal, dose 10 mg/kg. It counts as ADME, organism-based. The following applies: in vivo. Put shortly: (§1)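 Male C57BL/6 mice (n = 3), single dose IV 5 mg/kg, IP 10 mg/kg or PO 10 mg/kg in DMSO:cremophor:0.9% NaCl 5:5:90; plasma parameters reported as means.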
A short description of data set [4]: Cmax in C57BL/6 mouse at 10 mg/kg, po. It counts as ADME, organism-based. Also on record: route oral, dose 10 mg/kg. Conditions: in vivo. Put shortly:
as §1

Data set [5] concerns the target T1, Hepatic sodium/bile acid cotransporter (Homo sapiens, UniProt Q14973).
T1 sequence (Q14973 whole entry): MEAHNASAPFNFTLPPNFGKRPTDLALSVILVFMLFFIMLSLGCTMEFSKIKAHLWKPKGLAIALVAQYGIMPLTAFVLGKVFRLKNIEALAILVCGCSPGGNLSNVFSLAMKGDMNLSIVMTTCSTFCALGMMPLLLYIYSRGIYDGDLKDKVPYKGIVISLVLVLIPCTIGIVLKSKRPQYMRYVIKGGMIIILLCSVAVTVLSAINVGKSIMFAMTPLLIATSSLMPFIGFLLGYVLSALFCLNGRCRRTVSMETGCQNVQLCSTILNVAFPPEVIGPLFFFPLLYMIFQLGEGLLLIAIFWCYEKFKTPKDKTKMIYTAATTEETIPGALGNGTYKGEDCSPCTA
Kind of data set: Inhibition of human NTCP-mediated [3H]-TCA uptake expressed in human HepG2 cells incubated for 2 hrs followed by substrate addition and measured for 10 mins by microbeta liquid scintillation counter analysis. It counts as cell-based. The procedure, abridged:
(§2)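 HepG2 cells expressing NTCP (human, mouse, monkey or tree shrew) seeded 4–6 h, PMM 20–24 h; compound 2 h, then Na+ Ringer's buffer with 2 μM 3H-TCA, 37 °C 10 min; PBS washes, lysis in 1% Triton X-100, scintillation counting. Single-concentration lines at 2 μM.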

Data set [6] deals with T1, Hepatic sodium/bile acid cotransporter. Put plainly: Inhibition of human NTCP expressed in human HepG2 cells assessed as decrease in NTCP surface expression at 2 uM incubated for 2 hrs by DAPI staining based analysis. It counts as cell-based. Conditions: hepg2, 2 h, 2 h. The procedure, abridged: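 HepG2-NTCP cells treated 2 h with DMSO, compound or TLCA at 2 μM, then immunostained for NTCP to assess cell-surface distribution.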

The test system of data set [7] is HepG2. Put plainly: Inhibition of monkey NTCP-mediated [3H]-TCA uptake expressed in human HepG2 cells at 2 uM incubated for 2 hrs followed by substrate addition and measured for 10 mins by microbeta liquid scintillation counter analysis. It counts as cell-based. Conditions: Macaca mulatta. The procedure, abridged:
as §2

For data set [8], the target named is T2, Ileal sodium/bile acid cotransporter (Homo sapiens, UniProt Q12908).
T2 sequence (Q12908 whole entry): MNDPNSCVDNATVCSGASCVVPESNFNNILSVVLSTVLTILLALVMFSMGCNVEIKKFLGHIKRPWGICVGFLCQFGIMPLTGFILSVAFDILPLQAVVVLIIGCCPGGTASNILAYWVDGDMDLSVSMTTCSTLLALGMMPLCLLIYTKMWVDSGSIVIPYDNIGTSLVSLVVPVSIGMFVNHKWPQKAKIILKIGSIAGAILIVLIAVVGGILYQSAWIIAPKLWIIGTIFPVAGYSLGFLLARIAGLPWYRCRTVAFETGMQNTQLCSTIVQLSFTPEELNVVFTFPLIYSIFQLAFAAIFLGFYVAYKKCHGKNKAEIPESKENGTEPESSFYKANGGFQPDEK
Put plainly: Inhibition of human ASBT.

In data set [9] the test system is HepG2. Put plainly: Cytotoxicity against human HepG2 cells at 100 uM. It counts as cell-based. The following applies: hepg2, 100 µM.
The test system of data set [10] is Hepatitis delta virus. Put plainly: Antiviral activity against HDV infected in NTCP-edited FVB mouse assessed as decrease in viral RNA levels in liver at 30 mg/kg, po administered for 8 days via gavage followed by HDV challenge at day 2 and measured at day 8 post infection by qPCR analysis. The following applies: time 8.0 day.

“Also recorded” adds a separate entry of the source. Active and inactive are the calls of the source. No cut-off for these calls is given here.

Consider `CC[C@@H]1NC(=O)[C@H]([C@@H]2O[C@@H](Sc3cccc(OCc4ccccc4)c3)C[C@H]2C)N(C)C(=O)[C@H](C(C)C)N(C)C(=O)[C@H](CC(C)C)N(C)C(=O)[C@H](CC(C)C)N(C)C(=O)[C@@H](C)NC(=O)[C@H](C)NC(=O)[C@H](CC(C)C)N(C)C(=O)[C@H](C(C)C)NC(=O)[C@H](CC(C)C)N(C)C(=O)CN(C)C1=O`, for which the IC50 in data set [1] was found to be 0.11 µM; in data set [5], 0.066 µM. Also, in [2], the area under the curve AUC(0-inf) worked out at 87400 ng·h/mL. Besides, the Cmax worked out at 12400 ng/mL in data set [3] and 2290 ng/mL in data set [4]. For the same molecule, the figures for the “inhibition (INH)” value in data set [6] and in [8] were “Active; also recorded: Not Active” and “Not Active”, respectively. Further, the inhibition entry in data set [7] is “Active”. Moreover, the Activity result in data set [9] is “Non-Toxic”. The result in data set [10] was Active.

By IC50 is commonly meant the midpoint of a concentration-inhibition curve. Usually AUC(0-inf) stands for the area under the concentration-time curve extrapolated to infinity. One may read the Cmax as the peak of the concentration-time curve.
